Structures are written as SMILES. Activity calls are given as the source filed them. No cut-off for these calls is given here.

One assay concerns HEK293. Briefly: Inhibition of human NF-kappaB in HEK cells by luciferase reporter gene assay. It is filed as cell-based. Summed up:
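HEK293 cells with a chromosomally integrated luciferase reporter under an NF-κB response element. Pathway activation induced by human tumor necrosis factor. After incubation, treated cells were lysed in reporter lysis buffer. Luciferase light output was read on a luminometer.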

The test system of a further assay is U-87MG ATCC. Briefly: Cytotoxicity against human U87 cells after 48 hrs by XTT assay. It is filed as functional, cell-based. Summed up: (§1)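 U87 glioma cells kept in ATCC-recommended medium with 10% FBS at 37 °C, 5% CO2. Seeded at 1000 cells/well, exposed to compounds for 48 h. XTT added, then plates held another 4 h at 37 °C. Viability read colorimetrically per the kit protocol; inhibition taken at 100 μM.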

The nature of assay [1]: Cytotoxicity against human U87 cells assessed as growth inhibition at 100 uM after 48 hrs by XTT assay. The format is functional, U-87MG ATCC. The note with it: U-87 MG, read-out: GI. Summed up: as §1
In general terms: Tetrazolium dyes change colour on reduction, which living cells bring about.

Take `C[C@@H]1CC[C@@]2(OC1)O[C@H]1C[C@H]3[C@@H]4[C@H](O)C=C5C[C@@H](O)CC[C@]5(C)[C@H]4C[C@@H](O)[C@]3(C)[C@H]1[C@@H]2CO`: the inhibition result in the assay with HEK293 was “inactive”. For the compound `C[C@@H]1CC[C@@]2(OC1)O[C@H]1C[C@H]3[C@@H]4[C@@H](O)C=C5C[C@@H](O)CC[C@]5(C)[C@H]4CC[C@]3(C)[C@H]1[C@@H]2C`, the result in the assay with U-87MG ATCC was inactive. In addition, in the assay on HEK293, the inhibition entry is “inactive”. As for `CC(=O)O[C@H]1CC[C@@]2(C)C(=CC[C@H]3[C@@H]4C[C@@H]5O[C@]6(CC[C@@H](C)CO6)[C@@H](C)[C@@H]5[C@@]4(C)CC[C@@H]32)C1`, the outcome in the assay with U-87MG ATCC was inactive. Moreover, in the assay with HEK293, the inhibition entry was “inactive”. For `C[C@@H]1CC[C@@]2(OC1)O[C@H]1C[C@H]3[C@@H]4[C@@H](O)C=C5C[C@@H](O)CC[C@]5(C)[C@H]4C[C@@H](O)[C@]3(C)[C@H]1[C@@H]2C`, the result with U-87MG ATCC was inactive. Further, the inhibition result in the assay on HEK293 was “inactive”.

On to `C[C@@H]1CC[C@@]2(OC1)O[C@H]1C[C@H]3[C@H]4[C@H]([C@H](O)C[C@]3(C)[C@H]1[C@@H]2CO)[C@@]1(C)CC[C@H](O)CC1=C[C@@H]4O`, for which the inhibition entry in the assay on HEK293 was “inactive”. Still for that read-out and setting: the value for `C[C@@H]1CC[C@@]2(OC1)O[C@H]1C[C@H]3[C@@H]4CC=C5C[C@@H](O)CC[C@]5(C)[C@H]4CC[C@]3(C)[C@H]1[C@@H]2C` was “inactive”. Consider `C[C@@H]1CC[C@@]2(OC1)O[C@H]1[C@H](O)[C@H]3[C@@H]4[C@H](O)C=C5C[C@@H](O)CC[C@]5(C)[C@H]4CC[C@]3(C)[C@H]1[C@@H]2CO`, for which the outcome in the assay with U-87MG ATCC was inactive. In addition, in the assay with HEK293, the inhibition result was “inactive”. `C[C@@H]1CC[C@@]2(OC1)O[C@H]1C[C@H]3[C@@H]4[C@@H](O)C=C5C[C@@H](O)CC[C@]5(C)[C@H]4CC[C@]3(C)[C@H]1[C@@H]2CO`: the inhibition of growth at 100 µM in assay [1] amounted to 28.2%. For the same compound, the outcome in the assay on U-87MG ATCC was inactive. Further, in the assay with HEK293, the inhibition result was “inactive”. As for `C[C@@H]1CC[C@@]2(OC1)O[C@H]1C[C@H]3[C@@H]4[C@@H](O)C=C5C[C@@H](O)CC[C@]5(C)[C@H]4C[C@@H](O)[C@]3(C)[C@H]1[C@@H]2CO`, in the assay with U-87MG ATCC, the result was inactive. In addition, the inhibition result with HEK293 was “inactive”. `C[C@@H]1CC[C@@]2(OC1)O[C@H]1C[C@H]3[C@@H]4CC[C@H]5C[C@@H](O)CC[C@]5(C)[C@H]4CC[C@]3(C)[C@H]1[C@@H]2C`: the inhibition entry with HEK293 was “inactive”. Consider `C[C@@H]1CC[C@@]2(OC1)O[C@H]1C[C@H]3[C@@H]4CCC5=CC(=O)CC[C@]5(C)[C@H]4CC[C@]3(C)[C@H]1[C@@H]2C`, for which the outcome in the assay with U-87MG ATCC was inactive. Also, in the assay on HEK293, the inhibition result was “inactive”.

The record behind these values is ChEMBL document CHEMBL1914310, “Microbial transformations of diosgenin by the white-rot basidiomycete Coriolus versicolor” (2011).
